Source: ChEMBL document CHEMBL1150303, “Synthesis, in vitro antibacterial and carbonic anhydrase II inhibitory activities of N-acylsulfonamides using silica sulfuric acid as an efficient catalyst under both solvent-free and heterogeneous conditions” (2008)
Values after ≈ are worked out from the molar mass of the structure shown.

Legend:
Assay type in all cases: functional
Pseudomonas aeruginosa = test: Antibacterial activity against Pseudomonas aeruginosa ATCC 27853 by conventional agar dilution method
Method in brief: (§1)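 Inoculum: 3–5 colonies suspended to 0.5 McFarland, then diluted 1000-fold to 1.5 · 10⁵ CFU/mL. Compounds dissolved in DMSO, diluted with water to stock, then serially doubled in Mueller–Hinton broth to 1000, 512, 256, 128, 64, 32, 16, 8, 4 and 2 in a 12-well series. Equal volumes of dilution and bacterial suspension were combined. DMSO-only medium served as solvent control. Sulfamethoxazole was the reference.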

Escherichia coli = test: Antibacterial activity against Escherichia coli isolate by conventional agar dilution method; method in brief: as §1
Klebsiella pneumoniae = test: Antibacterial activity against Klebsiella pneumoniae isolate by conventional agar dilution method; method in brief: as §1
Staphylococcus aureus [1] = test: Antibacterial activity against Staphylococcus aureus isolate by conventional agar dilution method; method in brief: as §1
Staphylococcus aureus [2] = test: Antibacterial activity against Staphylococcus aureus […] by conventional agar dilution method; method in brief: as §1
Enterococcus faecium = test: Antibacterial activity against Enterococcus faecium isolate by conventional agar dilution method; method in brief: as §1

## CCCCC(=O)NS(=O)(=O)c1ccc(C)cc1
Pseudomonas aeruginosa
  MIC: > 1000 µg/mL
Escherichia coli
  MIC: > 1000 µg/mL
Klebsiella pneumoniae
  MIC: > 1000 µg/mL
Staphylococcus aureus [1]
  MIC: > 1000 µg/mL
Staphylococcus aureus [2]
  MIC: > 1000 µg/mL
Enterococcus faecium
  MIC: > 1000 µg/mL

## O=C(NS(=O)(=O)c1ccccc1)c1ccccc1
Pseudomonas aeruginosa
  MIC: 256 µg/mL (≈ 980 µM)
Escherichia coli
  MIC: 256 µg/mL (≈ 980 µM)
Klebsiella pneumoniae
  MIC: 256 µg/mL (≈ 980 µM)
Staphylococcus aureus [1]
  MIC: 500 µg/mL (≈ 1910 µM)
Staphylococcus aureus [2]
  MIC: 256 µg/mL (≈ 980 µM)
Enterococcus faecium
  MIC: 256 µg/mL (≈ 980 µM)

## Cc1ccc(S(=O)(=O)NC(=O)c2ccccc2)cc1
Pseudomonas aeruginosa
  MIC: 256 µg/mL (≈ 930 µM)
Escherichia coli
  MIC: 64 µg/mL (≈ 232 µM)
Klebsiella pneumoniae
  MIC: 256 µg/mL (≈ 930 µM)
Staphylococcus aureus [1]
  MIC: 256 µg/mL (≈ 930 µM)
Staphylococcus aureus [2]
  MIC: 256 µg/mL (≈ 930 µM)
Enterococcus faecium
  MIC: 128 µg/mL (≈ 465 µM)

## Cc1cc(NS(=O)(=O)c2ccc(N)cc2)no1 [SULFAMETHOXAZOLE]
Pseudomonas aeruginosa
  MIC: 8 µg/mL (≈ 31.6 µM)
Escherichia coli
  MIC: 2 µg/mL (≈ 7.9 µM)
Klebsiella pneumoniae
  MIC: 8 µg/mL (≈ 31.6 µM)
Staphylococcus aureus [1]
  MIC: 4 µg/mL (≈ 15.8 µM)
Staphylococcus aureus [2]
  MIC: 2 µg/mL (≈ 7.9 µM)
Enterococcus faecium
  MIC: 4 µg/mL (≈ 15.8 µM)

## CC(=O)NS(=O)(=O)c1ccccc1
Pseudomonas aeruginosa
  MIC: > 1000 µg/mL
Escherichia coli
  MIC: > 1000 µg/mL
Klebsiella pneumoniae
  MIC: > 1000 µg/mL
Staphylococcus aureus [1]
  MIC: > 1000 µg/mL
Staphylococcus aureus [2]
  MIC: > 1000 µg/mL
Enterococcus faecium
  MIC: > 1000 µg/mL

## CS(=O)(=O)NC(=O)c1ccccc1
Pseudomonas aeruginosa
  MIC: 500 µg/mL (≈ 2510 µM)
Escherichia coli
  MIC: 256 µg/mL (≈ 1280 µM)
Klebsiella pneumoniae
  MIC: 500 µg/mL (≈ 2510 µM)
Staphylococcus aureus [1]
  MIC: 256 µg/mL (≈ 1280 µM)
Staphylococcus aureus [2]
  MIC: 500 µg/mL (≈ 2510 µM)
Enterococcus faecium
  MIC: 256 µg/mL (≈ 1280 µM)

## CCC(=O)NS(=O)(=O)c1ccc(C)cc1
Pseudomonas aeruginosa
  MIC: 500 µg/mL (≈ 2200 µM)
Escherichia coli
  MIC: 128 µg/mL (≈ 563 µM)
Klebsiella pneumoniae
  MIC: 500 µg/mL (≈ 2200 µM)
Staphylococcus aureus [1]
  MIC: 128 µg/mL (≈ 563 µM)
Staphylococcus aureus [2]
  MIC: 64 µg/mL (≈ 282 µM)
Enterococcus faecium
  MIC: 64 µg/mL (≈ 282 µM)

## CCCCC(=O)NS(=O)(=O)c1ccccc1
Pseudomonas aeruginosa
  MIC: > 1000 µg/mL
Escherichia coli
  MIC: > 1000 µg/mL
Klebsiella pneumoniae
  MIC: > 1000 µg/mL
Staphylococcus aureus [1]
  MIC: > 1000 µg/mL
Staphylococcus aureus [2]
  MIC: > 1000 µg/mL
Enterococcus faecium
  MIC: > 1000 µg/mL

## CCC(=O)NS(=O)(=O)c1ccccc1
Pseudomonas aeruginosa
  MIC: 500 µg/mL (≈ 2340 µM)
Escherichia coli
  MIC: 256 µg/mL (≈ 1200 µM)
Klebsiella pneumoniae
  MIC: 256 µg/mL (≈ 1200 µM)
Staphylococcus aureus [1]
  MIC: 256 µg/mL (≈ 1200 µM)
Staphylococcus aureus [2]
  MIC: 128 µg/mL (≈ 600 µM)
Enterococcus faecium
  MIC: 64 µg/mL (≈ 300 µM)
